This is a sample that favours compounds with a hit; in the whole collection about 1.3% have one here.
PfG6PD inh – PfG6PD (Plasmodium falciparum) enzyme inhibition; PfGluPho enzyme, NADPH resazurin-diaphorase fluorescence; inhibition, % at 20 µM; 0.78% of 350,000 active;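 active = inhibition reaching at least a set limit at 20 µM in the primary screen, cut at about 59% in these data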;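 also: 0% = DMSO wells with substrate and 100% = DMSO wells lacking glucose-6-phosphate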
G6PDH counter – inhibits Leuconostoc G6PDH, flagging false hits in G6PDH-based assays | Purified L. mesenteroides G6PDH, diaphorase/resazurin coupled fluorescence, 45 min | inhibition, % at 5 µM | 0.12% of 200,000 active; in the data active = inhibition above about 50%
Diaph act CS – activates diaphorase or chemically reduces, flagging diaphorase assay artifacts; AID 1229; Diaphorase/resazurin coupled assay, resorufin fluorescence, 16 min; active compounds read high; 1 = vehicle wells, 0 = NADH-free wells; activation factor at 20 µM; 0.005% of 190,000 active;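 active = diaphorase activity raised at least twofold by the compound at 20 µM; inactive = activation factor below 2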
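Test system: Clostridium kluyveri diaphorase, purified enzyme; input: enzyme 0.07 U/mL final; buffer or medium: 50 mM HEPES pH 7.4 with 4.542 mM MgCl2, 0.005% Tween 20; also added: 0.114 mM NADH and 0.1 mM resazurin, final amounts; schedule: 16 min enzyme reaction, ambient temperature; technique: fluorescence of resorufin, 544 nm excitation, 590 nm emission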
Diaphorase inh – counter-screen for diaphorase-based assays: diaphorase inhibitors and chemical oxidizers. diaphorase resazurin-to-resorufin fluorescence, NADH, 16 min; bacterial (C. kluyveri) enzyme, not human. 0.69% of 190,000 active. inhibition, % at 20 µM. AID 1217;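 active = primary screen inhibition at 20 µM above a set limit, cut at about 50% in these data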;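 also: plate controls were DMSO with full reaction for no effect and wells lacking NADH for full effect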
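material = Clostridium kluyveri diaphorase enzyme | amount = 0.14 U/mL diaphorase, enzyme working solution | schedule = incubation 16 min, room temperature | detection = fluorescence of resorufin formed from resazurin, Ex 544/Em 590 nm | benchmarks = positive control minus NADH, DMSO neutral control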
HKDC1 inh – HKDC1 (human) hexokinase inhibition | Q2TB90 | recombinant HKDC1, G6PDH/diaphorase resazurin coupled fluorescence | inhibition, % at 20 µM | 0.16% of 340,000 active | AID 493160;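 active = inhibition above about 35% when tested at 20 µM, limit read from the data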;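 also: plate controls were DMSO wells with enzyme for no effect and DMSO wells lacking enzyme for full effect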
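Test system: recombinant HKDC1 (HK5) hexokinase enzyme, produced in-house; Amount: enzyme 5 µg/mL final; Buffer or medium: Tris pH 8.0 buffer with MgCl2, Tween-20, BSA, BME; Reagent: glucose and ATP substrates; Doses: 20 µM test compound, 1% DMSO; Incubation: 90 min reaction incubation at room temperature, dark; Detection: resorufin fluorescence at 613 nm.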
HKDC1 act conf2 – confirmation of human HKDC1 activators; 14% of 740 active; shares compounds with HKDC1 inh; AID 504708; inhibition, % at 20 µM; recombinant HKDC1, G6PDH/diaphorase resazurin fluorescence; active compounds read low;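 active = inhibition at or below a set negative limit, negative inhibition meaning the enzyme was activated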
* marks the source's active call; other numbers are inactive results; · = no result shown.

SMILES	PfG6PD inh	G6PDH counter	Diaph act CS	Diaphorase inh	HKDC1 inh	HKDC1 act conf2
Cn1ncc2c(=O)[nH]nnc21	3	·	·	·	-8	·
O=C(O)c1ccccc1NS(=O)(=O)c1ccc(N/N=C/c2cccc(O)c2O)c([N+](=O)[O-])c1	-49	·	·	·	36*	26
O=C(Nc1ccc(N2CCOCC2)c(Cl)c1)c1cc2ccccc2o1	126*	5	0.9	14	2	·
Cc1cc(C(=O)CCl)c(C)n1CCc1ccc(F)cc1	-7	1	0.9	10	28	·
Cc1cc(C)nc(NC(=O)c2ccc(Cl)cc2[N+](=O)[O-])c1	0	7	1	1	-8	·
c1ccc(CN2CCCC3(CCCN(Cc4nc(COc5ccccc5)no4)C3)C2)cc1 (centres undefined)	13	15	0.9	14	2	·
CC(=O)OC1CCC2C3CCC4=CC(=O)CCC4(C)C3CCC2(C)[C@]1(C)O (some centres undefined)	6	·	·	·	-2	·
O=C(N/N=C/c1ccc[nH]1)c1sc2ccccc2c1Cl	1	8	0.9	13	-42	-30
Cc1cccc(C(=O)NCC(=O)N2CCN(S(=O)(=O)c3cc(C)ccc3C)CC2)c1	-19	·	·	·	2	·
c1ccc(CCNc2nc(-c3ccncc3)cs2)cc1	-6	-7	0.9	8	2	·
C=CCn1c(SCC(=O)N2CC(C)OC(C)C2)nnc1-c1ccncc1 (centres undefined)	-8	·	·	·	-3	·
O=C(Nc1nccs1)c1sc2cc(Cl)ccc2c1Cl	14	6	0.9	7	6	·
O=c1[nH]c2ccc(NS(=O)(=O)c3ccc4ccccc4c3)cc2[nH]1	42	4	0.9	11	5	·
O=C(NNC(=S)NC(=O)c1cccs1)c1cccnc1	-19	-2	0.4	57*	-2	·
O=C(O)c1cccc(NC(=S)N/N=C/c2cccc(O)c2)c1	-4	-2	1.1	-5	-7	·
O=C(c1c[nH]c(C(=O)C(Cl)(Cl)Cl)c1)c1ccccc1F	-6	·	·	·	37*	1
O=C1NC(=S)S/C1=C\C=C\c1ccc([N+](=O)[O-])o1	34	·	·	·	38*	19
COc1cc(OC)cc(C(=O)Nc2cc(-c3cn4cccnc4n3)ccc2C)c1	-2	0	1	-1	-4	·
CCOc1ccc(-n2c(N)c(C(=O)N3CCN(C)CC3)sc2=S)cc1	1	-2	0.9	13	-4	·
Cc1ccc(N2CC(C(=O)NCc3cccs3)CC2=O)cc1C (centres undefined)	-20	-1	0.9	11	-3	·
Cc1nc2sc3c(NCc4ccco4)ncnc3c2c2c1COC(C)(C)C2	62*	3	0.3	66*	35*	37
Oc1ccc2ccccc2c1C=NC1CCCCC1	24	30	0.5	52*	35*	-8
O=C(O)c1ccc(-c2ccc(/C=c3/sc4nc5ccccc5n4c3=O)o2)cc1Cl	30	·	·	·	45*	-17
Nc1c2c(nc3sc4c(c13)CCCCC4)CCCCC2	20	-2	0.9	7	19	·
O=c1[nH][nH]c2c(N=Cc3ccccc3O)ccc(F)c12	54	·	·	·	38*	25
SMILES	PfG6PD inh	G6PDH counter	Diaph act CS	Diaphorase inh	HKDC1 inh	HKDC1 act conf2
CC(c1ccccc1)c1nnc(NC(=O)c2ccc3c(c2)OCO3)s1 (centres undefined)	22	·	·	·	-5	·
CC(=O)N1CCN(C2c3cccc4cccc(c34)C2NS(=O)(=O)c2ccccc2)CC1 (centres undefined)	-22	-2	0.8	16	-49	-45*
CC(C)c1nc2oc3c(NCCO)ncnc3c2c2c1COC(C)(C)C2	56	·	·	·	46*	66
Cc1ccc(S(=O)(=O)Nc2ccc3cn[nH]c3c2)c(C)c1	37	·	·	·	3	·
Cc1ccc(C)c(-n2nnnc2Sc2nnnn2-c2ccccc2)c1	-5	·	·	·	47*	39
CC1C/C(=C/c2ccncc2)C(=O)/C(=C/c2ccncc2)C1 (centres undefined)	9	1	0.9	7	43*	-5
Cc1ccc(/C=C/C(=O)c2ccc([N+](=O)[O-])o2)cc1	36	·	·	·	46*	19
Cc1cc(SCC(=O)c2cccc([N+](=O)[O-])c2)nc(=O)[nH]1	40	·	·	·	-54	6
COCc1cc(CN2CCCC2)c(O)c2ncccc12	24	43	0.6	44	-10	·
Cc1ccc(N=Nc2ccc(O)c3ncccc23)cc1C	-20	9	0.9	14	-43	-40*
Cc1ccc2cc(C=C(C#N)C#N)c(N3CCCCC3)nc2c1	-8	1	0.8	20	41*	-11
Oc1ccc(Nc2nc(-c3ccc4ccccc4c3)cs2)cc1	·	2	0.9	10	·	·
O=c1oc2cc(Oc3c([N+](=O)[O-])cc(C(F)(F)F)cc3[N+](=O)[O-])ccc2c2c1CCCC2	14	4	0.8	19	40*	3
O=C(CCc1ccccc1)N=C1SC2CS(=O)(=O)CC2N1Cc1ccccc1 (centres undefined)	-18	·	·	·	-4	·
CCN=c1scc(C)n1/N=C/c1cc(Br)c(O)c(Br)c1	3	-5	0.8	25	1	·
Cc1ccc([C@@H]2C[C@H]3[C@@H](CN2S(=O)(=O)c2ccc(C)cc2)C(=O)C[C@@H](c2cccc(Cl)c2)N3S(=O)(=O)c2ccc(C)cc2)cc1	7	·	·	·	·	·
C/C(=N\NC(=O)c1c(C)nc2ccccn12)c1ccccc1F	-13	·	·	·	0	·
CC(=NNC(=S)N(Cc1ccccn1)Cc1ccccn1)c1cnccn1	20	·	·	·	-38	·
C[n+]1c(-c2ccccc2)cc2c(=Cc3ccccc3)c3ccccc3n21	21	·	·	·	42*	-18
CCn1c(=O)cc(SCC(=O)Nc2cccnc2)c2ccccc21	-5	-33	0.9	10	-1	·
Cc1onc(-c2ccccc2Cl)c1C(=O)N/N=C(\N)COc1ccc(Cl)cc1	-37	0	0.9	10	-39	-32
COc1ccc(N(CCCN2C(=O)c3cccc4cccc(c34)C2=O)C(=O)c2cccnc2)cc1	8	8	0.4	58*	36*	23
Cc1cc(S(=O)(=O)N2CCOCC2)ccc1OCC(=O)N1CCC(C(N)=O)CC1	-3	·	·	·	-3	·
O=S(=O)(CCSc1nc2ccccc2s1)c1nc2ccccc2s1	27	0	0.9	13	39*	0

Screening data (PubChem)
